ChEMBL document CHEMBL1121884, “Piperazinylquinoxalines with central serotoninmimetic activity” (1981)
One block for each compound: values may come before it. Active and inactive are the calls of the source. The calls are words filed in the database; no cut-off is given here.

Legend:
[1] = molecular target: T1, Serotonin (5-HT) receptor (Rattus norvegicus) (UniProt P35563+P35365+P32305+P31388+Q9JJ16+P28564+P30994+Q62758+P08909+P14842+P30940+P35364+P19327+P28565); test: (§1) Ability to elicit head twitches in rats (a serotonin mimetic response); type: functional; parameters: concentration or dose not given beside the values
Procedure, shortened: (§2)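 Female Sprague-Dawley rats (150-250 g), compound given ip in 1% methylcellulose vehicle, dose as base weight; quantal scoring of rats showing at least one head twitch during a 2-min observation beginning 30 min after dosing; usually six rats per dose level; vehicle controls run.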

[2] = molecular target: T1, Serotonin (5-HT) receptor (Rattus norvegicus); test: as §1; type: functional; parameters: concentration or dose not given beside the values; procedure, shortened: as §2; remark: listed apart in the source
[3] = molecular target: T1, Serotonin (5-HT) receptor (Rattus norvegicus); test: as §1; type: functional; parameters: concentration or dose not given beside the values; procedure, shortened: as §2; remark: listed apart in the source
[4] = molecular target: Sodium-dependent serotonin transporter (Rattus norvegicus) (UniProt P31652); test: Serotonin neuronal reuptake blocking activity was determined by the antagonism of the head twitch response induced in rats; type: functional; parameters: concentration or dose not given beside the values
Procedure, shortened: (§3)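 Female Sprague-Dawley rats (150-250 g) dosed ip with compound (1% methylcellulose vehicle, dose as base weight), then p-chloromethamphetamine 6.0 mg/kg ip 1 h later; head twitches observed 30 min after PCMA; scored as rats not twitching; usually six rats per dose; ED50 = dose antagonizing PCMA head twitch in 50% of animals, with 95% confidence limits.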

[5] = molecular target: Sodium-dependent serotonin transporter (Rattus norvegicus) (UniProt P31652); test: (§4) Serotonin neuronal reuptake blocking activity was determined by the antagonism of the head twitch response induced by treatment of rats; type: functional; parameters: concentration or dose not given beside the values; procedure, shortened: as §3
[6] = molecular target: Sodium-dependent serotonin transporter (Rattus norvegicus) (UniProt P31652); test: as §4; type: functional; parameters: concentration or dose not given beside the values; procedure, shortened: as §3; remark: listed apart in the source
Rattus norvegicus [7] = test: Serotonin neuronal reuptake blocking activity was determined by the antagonism of the head twitch response induced by treatment of rats with p-chloromethamphetamine (PCMA) after 0.67 mg/kg of ip administration; type: functional; conditions: route intraperitoneal; procedure, shortened: as §3
Rattus norvegicus [8] = test: Ability to elicit head twitches in rats a response characteristic of a serotonin mimetic action in the central nervous system after 6 mg/kg of ip administration; type: functional; conditions: route intraperitoneal; procedure, shortened: as §2
Rattus norvegicus [9] = test: Ability to elicit head twitches in rats a response characteristic of a serotonin mimetic action in the central nervous system was measured after 2 mg/kg of ip administration; type: functional; conditions: route intraperitoneal; procedure, shortened: as §2
Rattus norvegicus [10] = test: Serotonin neuronal reuptake blocking activity was determined by the antagonism of the head twitch response induced by treatment of rats with p-chloromethamphetamine (PCMA) after 2 mg/kg of ip administration; type: functional; conditions: route intraperitoneal; procedure, shortened: as §3
Rattus norvegicus [11] = test: Serotonin neuronal reuptake blocking activity was determined by the antagonism of the head twitch response induced in rats with p-chloromethamphetamine (PCMA) after 6 mg/kg of ip administration; type: functional; conditions: route intraperitoneal; procedure, shortened: as §3
Rattus norvegicus [12] = test: Ability to elicit head twitches in rats a response characteristic of a serotonin mimetic action in the central nervous system was measured after 0.67 mg/kg of ip administration; type: functional; conditions: route intraperitoneal; procedure, shortened: as §2
Rattus norvegicus [13] = species: Rattus norvegicus; test: ED50 value expresses the inhibition of serotonin reuptake in rat.; type: functional; procedure, shortened: as §3
Rattus norvegicus [14] = test: Ability to elicit head twitches in rats a response characteristic of a serotonin mimetic action in the central nervous system after 40 mg/kg of ip administration; Animals succumbed; type: functional, organism-based; parameters: dose 40 mg/kg; procedure, shortened: as §2
Rattus norvegicus [15] = test: Ability to elicit head twitches in rats a response characteristic of a serotonin mimetic action in the central nervous system after 9 mg/kg of ip administration; type: functional; conditions: route intraperitoneal; procedure, shortened: as §2
Rattus norvegicus [16] = test: Ability to elicit head twitches in rats a response characteristic of a serotonin mimetic action in the central nervous system was measured after 3 mg/kg of ip administration; type: functional; conditions: route intraperitoneal; procedure, shortened: as §2
Rattus norvegicus [17] = test: Serotonin neuronal reuptake blocking activity was determined by the antagonism of the head twitch response induced in rats with p-chloromethamphetamine (PCMA) after 9 mg/kg of ip administration; type: functional; conditions: route intraperitoneal; procedure, shortened: as §3
Rattus norvegicus [18] = test: Serotonin neuronal reuptake blocking activity was determined by the antagonism of the head twitch response induced by treatment of rats with p-chloromethamphetamine (PCMA) after 3 mg/kg of ip administration; type: functional; conditions: route intraperitoneal; procedure, shortened: as §3
Rattus norvegicus [19] = test: Serotonin neuronal reuptake blocking activity was determined by the antagonism of the head twitch response induced by treatment of rats with p-chloromethamphetamine (PCMA) after 1 mg/kg of ip administration; type: functional; conditions: route intraperitoneal; procedure, shortened: as §3
Rattus norvegicus [20] = test: Ability to elicit head twitches in rats a response characteristic of a serotonin mimetic action in the central nervous system was measured after 1 mg/kg of ip administration; type: functional; conditions: route intraperitoneal; procedure, shortened: as §2
Rattus norvegicus [21] = test: Serotonin neuronal reuptake blocking activity was determined by the antagonism of the head twitch response induced by treatment of rats with p-chloromethamphetamine (PCMA) after 1.0 mg/kg of ip administration; type: functional; conditions: route intraperitoneal; procedure, shortened: as §3
Rattus norvegicus [22] = test: Ability to elicit head twitches in rats a response characteristic of a serotonin mimetic action in the central nervous system was measured after 1.0 mg/kg of ip administration; type: functional; conditions: route intraperitoneal; procedure, shortened: as §2
Rattus norvegicus [23] = test: Ability to elicit head twitches in rats a response characteristic of a serotonin mimetic action in the central nervous system after 6.0 mg/kg of ip administration; type: functional; conditions: route intraperitoneal; procedure, shortened: as §2
Rattus norvegicus [24] = test: Ability to elicit head twitches in rats a response characteristic of a serotonin mimetic action in the central nervous system was measured after 2.0 mg/kg of ip administration; type: functional; conditions: route intraperitoneal; procedure, shortened: as §2
Rattus norvegicus [25] = test: Serotonin neuronal reuptake blocking activity was determined by the antagonism of the head twitch response induced in rats with p-chloromethamphetamine (PCMA) after 6.0 mg/kg of ip administration; type: functional; conditions: route intraperitoneal; procedure, shortened: as §3

Chain of Sodium-dependent serotonin transporter (Rattus norvegicus) (P31652 whole entry): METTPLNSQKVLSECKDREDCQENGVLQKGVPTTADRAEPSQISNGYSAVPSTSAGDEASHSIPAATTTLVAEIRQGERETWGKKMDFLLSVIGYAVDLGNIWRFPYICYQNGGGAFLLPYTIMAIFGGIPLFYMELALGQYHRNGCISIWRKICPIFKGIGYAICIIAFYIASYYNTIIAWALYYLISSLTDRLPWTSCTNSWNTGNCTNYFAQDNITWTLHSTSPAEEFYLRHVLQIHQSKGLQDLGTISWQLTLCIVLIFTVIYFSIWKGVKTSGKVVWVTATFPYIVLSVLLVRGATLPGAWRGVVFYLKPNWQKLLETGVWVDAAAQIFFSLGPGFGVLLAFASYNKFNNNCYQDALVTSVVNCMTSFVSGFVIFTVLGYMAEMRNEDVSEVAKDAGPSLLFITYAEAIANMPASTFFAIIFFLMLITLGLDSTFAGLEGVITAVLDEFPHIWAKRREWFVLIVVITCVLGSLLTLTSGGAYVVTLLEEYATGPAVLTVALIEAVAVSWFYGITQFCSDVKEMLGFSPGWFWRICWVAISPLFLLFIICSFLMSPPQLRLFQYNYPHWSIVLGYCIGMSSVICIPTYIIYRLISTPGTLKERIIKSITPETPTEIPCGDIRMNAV

Activity [1]: 4
Activity [2]: 3
Activity [3]: 1
PCMA antagonism [4]: 2
PCMA antagonism [5]: 2
PCMA antagonism [6]: 2
Compound: CN1CCN(c2nc3ccc(S(N)(=O)=O)cc3nc2Cl)CC1

Compound: CS(=O)(=O)c1ccc2nc(N3CCNCC3)cnc2c1
PCMA antagonism (Rattus norvegicus [7]): 2
Activity (Rattus norvegicus [8]): 2
Activity (Rattus norvegicus [9]): 1
PCMA antagonism (Rattus norvegicus [10]): 0
PCMA antagonism (Rattus norvegicus [11]): 0
Activity (Rattus norvegicus [12]): 0

Compound: Clc1cc2ncc(N3CCNCC3)nc2cc1Cl
Activity [1]: 1
Activity [2]: 0
Activity [3]: 2
PCMA antagonism [4]: 3
PCMA antagonism [5]: 4
PCMA antagonism [6]: 1

Compound: Brc1ccc2nc(N3CCNCC3)cnc2c1.Cl
PCMA antagonism (Rattus norvegicus [7]): 2
Activity (Rattus norvegicus [8]): 2
Activity (Rattus norvegicus [9]): 4
PCMA antagonism (Rattus norvegicus [10]): 3
PCMA antagonism (Rattus norvegicus [11]): 2
Activity (Rattus norvegicus [12]): 0

Compound: CN(C)CCCN1c2ccccc2CCc2ccc(Cl)cc21 [CLOMIPRAMINE]
ED50 (Rattus norvegicus [13]): 2 mg/kg

Activity [1]: 1
Activity [2]: 2
Activity [3]: 2
PCMA antagonism [4]: 0
PCMA antagonism [5]: 1
PCMA antagonism [6]: 0
Compound: CC(=O)N1CCN(c2cnc3cc(Cl)ccc3n2)CC1

Compound: COc1ccc2nc(N3CCNCC3)cnc2c1
Activity [2]: 1
Activity [3]: 1
Activity (Rattus norvegicus [14]): Active
PCMA antagonism [5]: 5
PCMA antagonism [6]: 3

Compound: COc1cccc2nc(N3CCNCC3)cnc12
Activity [1]: 3
Activity [2]: 1
Activity [3]: 2
PCMA antagonism [4]: 2
PCMA antagonism [5]: 1
PCMA antagonism [6]: 0

Compound: Cc1cccc2nc(N3CCNCC3)cnc12.Cl
Activity (Rattus norvegicus [15]): 5
Activity (Rattus norvegicus [16]): 4
PCMA antagonism (Rattus norvegicus [17]): 1
PCMA antagonism (Rattus norvegicus [18]): 1
PCMA antagonism (Rattus norvegicus [19]): 0
Activity (Rattus norvegicus [20]): 0

Compound: Fc1ccc2nc(N3CCNCC3)cnc2c1
PCMA antagonism [4]: 4
Activity (Rattus norvegicus [8]): 5
Activity (Rattus norvegicus [9]): 4
PCMA antagonism [5]: 2
Activity (Rattus norvegicus [12]): 4
PCMA antagonism [6]: 2

Compound: Clc1ccc2ncc(N3CCNCC3)nc2c1
PCMA antagonism (Rattus norvegicus [21]): 1
Activity (Rattus norvegicus [15]): 3
Activity (Rattus norvegicus [16]): 1
PCMA antagonism (Rattus norvegicus [17]): 5
Activity (Rattus norvegicus [22]): 0
PCMA antagonism (Rattus norvegicus [18]): 3

Compound: CN1CCN(c2nc3ccccc3nc2O)CC1
Activity [1]: 6
Activity [2]: 0
Activity [3]: 0
PCMA antagonism [4]: 0
PCMA antagonism [5]: 0
PCMA antagonism [6]: 1

Compound: Cl.O=[N+]([O-])c1ccc2ncc(N3CCNCC3)nc2c1
PCMA antagonism (Rattus norvegicus [7]): 2
Activity (Rattus norvegicus [23]): 0
PCMA antagonism (Rattus norvegicus [10]): 5
Activity (Rattus norvegicus [24]): 0
Activity (Rattus norvegicus [12]): 1
PCMA antagonism (Rattus norvegicus [25]): 4

Activity [1]: 0
Activity [2]: 1
Activity [3]: 1
PCMA antagonism [4]: 1
PCMA antagonism [5]: 2
PCMA antagonism [6]: 1
Compound: Clc1ccc2nc(N3CCNCC3)c(Sc3ccccc3)nc2c1

Compound: Cl.ON1CCN(c2cnc3ccccc3n2)CC1
Activity (Rattus norvegicus [15]): 4
Activity (Rattus norvegicus [16]): 2
Activity (Rattus norvegicus [20]): 2

Compound: Cn1c(=O)c(N2CCNCC2)nc2ccccc21
PCMA antagonism (Rattus norvegicus [21]): 1
Activity (Rattus norvegicus [15]): 5
Activity (Rattus norvegicus [16]): 3
PCMA antagonism (Rattus norvegicus [17]): 0
Activity (Rattus norvegicus [22]): 1
PCMA antagonism (Rattus norvegicus [18]): 2
